In brackets after ≈: the same amount, converted by molar mass.
Tests used:
Assay type in all cases: functional
[1] = system: Staphylococcus aureus; assay: Antibacterial activity against methicillin-resistant glycopeptide-intermediate Staphylococcus aureus Mu50 after 16 to 20 hrs by microbroth dilution method
In short: (§1)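 CLSI broth microdilution in Mueller-Hinton broth. Compound stocks in 100% DMSO, serially diluted two-fold to 0.12->256 mg/L. An equal volume of inoculum at 1 x 10⁶ CFU/mL was added to each well. Plates were incubated 16-20 h at 35 °C. MIC (mg/L) was taken as the lowest concentration with no visible growth. DMSO and uninoculated-medium controls were run in parallel.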

[2] = system: Staphylococcus aureus; assay: Antibacterial activity against methicillin-resistant Staphylococcus aureus C530 after 16 to 20 hrs by microbroth dilution method; in short: as §1
[3] = system: Streptococcus pneumoniae; assay: Antibacterial activity against Streptococcus pneumoniae PEN-1 after 16 to 20 hrs by microbroth dilution method; details: PEN I
In short: (§2)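 CLSI broth microdilution in Mueller-Hinton broth. Compounds were dissolved in 100% DMSO and serially two-fold diluted to cover 0.12 to >256 mg/L. An equal volume of inoculum at 1 × 10⁶ CFU/mL was added, then plates were incubated at 35 °C for 16–20 h. MIC was the lowest concentration with no visible growth. DMSO and uninoculated-medium controls were run in parallel.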

[4] = system: Escherichia coli; assay: Antibacterial activity against Escherichia coli ATCC 25922 after 16 to 20 hrs by microbroth dilution method; in short: as §2
[5] = system: Escherichia coli; assay: Antibacterial activity against Escherichia coli 3350 after 16 to 20 hrs by microbroth dilution method; in short: as §2
[6] = system: Serratia marcescens; assay: Antibacterial activity against Serratia marcescens Mel 522 after 16 to 20 hrs by microbroth dilution method; in short: as §2
[7] = system: Streptococcus pyogenes; assay: Antibacterial activity against Streptococcus pyogenes ATCC 19615 after 16 to 20 hrs by microbroth dilution method; in short: as §1
[8] = system: Streptococcus pyogenes; assay: Antibacterial activity against erythromycin-resistant Streptococcus pyogenes 6 after 16 to 20 hrs by microbroth dilution method; in short: as §1
[9] = system: Streptococcus pyogenes; assay: Antibacterial activity against erythromycin-resistant Streptococcus pyogenes 24 after 16 to 20 hrs by microbroth dilution method; in short: as §1
[10] = system: Streptococcus pyogenes; assay: Antibacterial activity against erythromycin-resistant Streptococcus pyogenes 47 after 16 to 20 hrs by microbroth dilution method; in short: as §1
[11] = system: Streptococcus pyogenes; assay: Antibacterial activity against erythromycin-sensitive Streptococcus pyogenes 3 after 16 to 20 hrs by microbroth dilution method; in short: as §2
[12] = system: Streptococcus pyogenes; assay: Antibacterial activity against erythromycin-sensitive Streptococcus pyogenes 9 after 16 to 20 hrs by microbroth dilution method; in short: as §2
[13] = system: Streptococcus pyogenes; assay: Antibacterial activity against erythromycin-sensitive Streptococcus pyogenes 12 after 16 to 20 hrs by microbroth dilution method; in short: as §2
[14] = system: Staphylococcus aureus; assay: Antibacterial activity against methicillin-sensitive Staphylococcus aureus ATCC 29213 after 16 to 20 hrs by microbroth dilution method; in short: as §2
[15] = system: Staphylococcus aureus; assay: Antibacterial activity against methicillin-sensitive Staphylococcus aureus ATCC 25923 after 16 to 20 hrs by microbroth dilution method; in short: as §2
[16] = system: Staphylococcus aureus; assay: Antibacterial activity against Staphylococcus aureus ATCC 43300 after 16 to 20 hrs by microbroth dilution method; in short: as §2
[17] = system: Streptococcus pyogenes; assay: Antibacterial activity against compound-resistant Streptococcus pyogenes 24 after 16 to 20 hrs by microbroth dilution method; in short: as §1
[18] = system: Streptococcus pyogenes; assay: Antibacterial activity against compound-resistant Streptococcus pyogenes 47 after 16 to 20 hrs by microbroth dilution method; in short: as §1

SMILES	MIC [1] [µg/mL]	MIC [2] [µg/mL]	MIC [3] [µg/mL]	MIC [4] [µg/mL]	MIC [5] [µg/mL]	MIC [6] [µg/mL]	MIC [7] [µg/mL]	MIC [8] [µg/mL]	MIC [9] [µg/mL]	MIC [10] [µg/mL]	MIC [11] [µg/mL]	MIC [12] [µg/mL]	MIC [13] [µg/mL]	MIC [14] [µg/mL]	MIC [15] [µg/mL]	MIC [16] [µg/mL]	MIC [17] [µg/mL]	MIC [18] [µg/mL]
CC(=O)NCc1noc(-c2ccc(N3CCOCC3)cc2)n1	> 256	> 256	128 (≈ 423 µM)	> 256	128 (≈ 423 µM)	128 (≈ 423 µM)	128 (≈ 423 µM)	128 (≈ 423 µM)	64 (≈ 212 µM)	64 (≈ 212 µM)	128 (≈ 423 µM)	128 (≈ 423 µM)	128 (≈ 423 µM)	> 256	> 256	> 256	–	–
CC(=O)NCc1noc(-c2ccc(N3CCOCC3)c(F)c2)n1	> 256	> 256	> 256	128 (≈ 400 µM)	128 (≈ 400 µM)	> 256	128 (≈ 400 µM)	128 (≈ 400 µM)	128 (≈ 400 µM)	> 256	> 256	> 256	128 (≈ 400 µM)	> 256	> 256	> 256	–	–
CC(=O)NCc1noc(-c2cc(F)c(N3CCOCC3)c(F)c2)n1	> 256	> 256	> 256	128 (≈ 378 µM)	128 (≈ 378 µM)	> 256	128 (≈ 378 µM)	128 (≈ 378 µM)	> 256	128 (≈ 378 µM)	> 256	> 256	> 256	> 256	> 256	> 256	–	–
CC(=O)NCc1noc(-c2cc(F)c(N3CCOCC3)c(F)c2F)n1	> 256	> 256	> 256	128 (≈ 359 µM)	128 (≈ 359 µM)	> 256	128 (≈ 359 µM)	128 (≈ 359 µM)	> 256	128 (≈ 359 µM)	> 256	> 256	> 256	> 256	> 256	> 256	–	–
CC(=O)NCc1noc(-c2c(F)c(F)c(N3CCOCC3)c(F)c2F)n1	> 256	> 256	> 256	128 (≈ 342 µM)	> 256	> 256	> 256	> 256	> 256	> 256	> 256	> 256	> 256	> 256	> 256	> 256	–	–
NC(=O)c1noc(-c2ccc(N3CCOCC3)cc2)n1	> 256	> 256	128 (≈ 467 µM)	> 256	128 (≈ 467 µM)	128 (≈ 467 µM)	128 (≈ 467 µM)	128 (≈ 467 µM)	> 256	> 256	128 (≈ 467 µM)	128 (≈ 467 µM)	128 (≈ 467 µM)	> 256	> 256	> 256	–	–
NC(=O)c1noc(-c2ccc(N3CCOCC3)c(F)c2)n1	> 256	> 256	> 256	128 (≈ 438 µM)	128 (≈ 438 µM)	128 (≈ 438 µM)	128 (≈ 438 µM)	128 (≈ 438 µM)	128 (≈ 438 µM)	> 256	128 (≈ 438 µM)	> 256	128 (≈ 438 µM)	> 256	> 256	> 256	–	–
NC(=O)c1noc(-c2cc(F)c(N3CCOCC3)c(F)c2)n1	> 256	> 256	> 256	128 (≈ 413 µM)	128 (≈ 413 µM)	> 256	128 (≈ 413 µM)	128 (≈ 413 µM)	> 256	128 (≈ 413 µM)	> 256	> 256	> 256	> 256	> 256	> 256	–	–
NC(=O)c1noc(-c2cc(F)c(N3CCOCC3)c(F)c2F)n1	> 256	> 256	> 256	128 (≈ 390 µM)	128 (≈ 390 µM)	> 256	128 (≈ 390 µM)	128 (≈ 390 µM)	> 256	128 (≈ 390 µM)	> 256	> 256	> 256	> 256	> 256	> 256	–	–
NC(=O)c1noc(-c2c(F)c(F)c(N3CCOCC3)c(F)c2F)n1	> 256	> 256	> 256	128 (≈ 370 µM)	> 256	> 256	> 256	> 256	> 256	> 256	> 256	> 256	> 256	> 256	> 256	> 256	–	–
CO/N=C(\C(=O)N[C@@H]1C(=O)N2C(C(=O)O)=C(CSc3nc(=O)c(O)nn3C)CS[C@H]12)c1csc(N)n1 [CEFTRIAXONE]	4 (≈ 7.21 µM)	> 256	0.12 (≈ 0.216 µM)	0.12 (≈ 0.216 µM)	4 (≈ 7.21 µM)	< 0.12	< 0.12	< 0.12	< 0.12	< 0.12	< 0.12	< 0.12	< 0.12	4 (≈ 7.21 µM)	1 (≈ 1.8 µM)	8 (≈ 14.4 µM)	–	–
CC[C@H]1OC(=O)[C@H](C)[C@@H](O[C@H]2C[C@@](C)(OC)[C@@H](O)[C@H](C)O2)[C@H](C)[C@@H](O[C@@H]2O[C@H](C)C[C@H](N(C)C)[C@H]2O)[C@](C)(O)C[C@@H](C)C(=O)[C@H](C)[C@@H](O)[C@]1(C)O [ERYTHROMYCIN]	–	–	–	–	–	–	–	–	–	–	–	–	–	–	–	–	> 256	> 256
CC(=O)NC[C@H]1CN(c2ccc(N3CCOCC3)c(F)c2)C(=O)O1 [LINEZOLID]	–	–	–	4 (≈ 11.9 µM)	> 256	128 (≈ 379 µM)	1 (≈ 2.96 µM)	0.12 (≈ 0.356 µM)	0.12 (≈ 0.356 µM)	1 (≈ 2.96 µM)	1 (≈ 2.96 µM)	1 (≈ 2.96 µM)	0.25 (≈ 0.741 µM)	–	1 (≈ 2.96 µM)	–	–	–

Source: ChEMBL document CHEMBL1949535, “Synthesis and preliminary antibacterial evaluation of Linezolid-like 1,2,4-oxadiazole derivatives” (2012)
